Experimental data taken from ChEMBL document CHEMBL2417361, “Investigation of acyclic uridine amide and 5'-amido nucleoside analogues as potential inhibitors of the Plasmodium falciparum dUTPase” (Bioorg Med Chem, 2013).

What was measured:
[1] = Inhibition of recombinant Plasmodium falciparum dUTPase expressed in Escherichia coli BL21 (DE3) using dUTP as substrate by spectrophotometric analysis
Procedure, shortened: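 Recombinant enzyme from IPTG-induced E. coli BL21(DE3), purified by phosphocellulose and gel filtration to ≥96% purity, stored in 10 mM bicine/5 mM MgCl2 pH 8. Stopped-flow mixing of 30 nM PfdUTPase with 50 µM dUTP, 5 mM MgCl2, 1 mg/mL BSA and 100 mM KCl. Proton release tracked with cresol red/bicine (pH 8) at 573 nm. Vmax and KMapp fitted by integrated Michaelis–Menten equation.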

L6 = assay: Cytotoxicity against rat L6 cells after 72 hrs by Alamar Blue assay; format: cell-based; conditions: L6, 72 h
Procedure, shortened: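 Rat skeletal myoblast L6 line, with podophyllotoxin as control. EC50 is the mean of two independent assays.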

Plasmodium falciparum = assay: Antiparasitic activity against chloroquine/pyrimethamine-resistant Plasmodium falciparum K1 infected in erythrocytes assessed as parasite growth inhibition after 48 hrs by [3H]-hypoxanthine incorporation assay; format: functional, organism-based
[2] = molecular target: T1, Deoxyuridine 5'-triphosphate nucleotidohydrolase, mitochondrial (Homo sapiens, UniProt P33316); assay: Inhibition of recombinant human dUTPase expressed in Escherichia coli BL21 (DE3) using dUTP as substrate by spectrophotometric analysis
T1 sequence (P33316 whole entry): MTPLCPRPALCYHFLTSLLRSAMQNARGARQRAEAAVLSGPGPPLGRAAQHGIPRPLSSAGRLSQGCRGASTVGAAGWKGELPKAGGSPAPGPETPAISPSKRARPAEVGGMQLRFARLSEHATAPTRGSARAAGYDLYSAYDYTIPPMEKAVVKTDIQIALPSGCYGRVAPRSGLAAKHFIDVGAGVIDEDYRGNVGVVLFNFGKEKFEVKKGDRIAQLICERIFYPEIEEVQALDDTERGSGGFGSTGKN
Procedure, shortened: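 Human enzyme expressed in IPTG-induced E. coli BL21(DE3) and purified like the parasite enzyme (phosphocellulose, then gel filtration, ≥96% pure). Hydrolysis after rapid mixing was read as proton release using a cresol red/bicine indicator pair (pH 8, 573 nm), with absorbance change kept within 0.1 units. Vmax and KMapp were fitted to the integrated Michaelis–Menten equation.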

[3] = Selectivity index, ratio of EC50 for rat L6 cells to EC50 for Plasmodium falciparum K1; format: toxicity, cell-based; conditions: read-out: Ratio EC50
[4] = Selectivity index, ratio of Ki for human dUTPase to Ki for recombinant Plasmodium falciparum dUTPase

Row | Ki [2] [µM] | Ratio Ki [4] | SMILES | Ki [1] [µM] | EC50 (L6) [µM] | EC50 (Plasmodium falciparum) [µM] | selectivity ratio [3]
1 | – | – | O=c1ccn([C@H]2C[C@H](O)[C@@H](CNC(c3ccccc3)(c3ccccc3)c3ccccc3)O2)c(=O)[nH]1 | 0.2 | – | – | –
2 | – | – | O=c1ccn(CCCCNC(c2ccccc2)(c2ccccc2)c2ccccc2)c(=O)[nH]1 | – | – | – | 9
3 | – | – | O=c1ccn(CCCCCCOC(c2ccccc2)(c2ccccc2)c2ccccc2)c(=O)[nH]1 | – | – | – | 19
4 | 1000 | 400 | O=C(O)CCCn1ccc(=O)[nH]c1=O | > 100 | – | – | –
5 | 1000 | – | O=C(NCCCn1ccc(=O)[nH]c1=O)C(c1ccccc1)(c1ccccc1)c1ccccc1 | – | – | – | –
6 | 1000 | 56 | O=C(c1ccccc1)n1c(=O)ccn(CCCNC(=O)C(c2ccccc2)(c2ccccc2)c2ccccc2)c1=O | > 100 | – | – | –
7 | 1000 | 13 | O=C(NCCCO)C(c1ccccc1)c1ccccc1 | > 100 | – | – | –
8 | 1000 | – | O=C(CCCn1ccc(=O)[nH]c1=O)NC(c1ccccc1)(c1ccccc1)c1ccccc1 | – | – | – | –
9 | – | 1 | O=C(NCCCO)C(c1ccccc1)(c1ccccc1)c1ccccc1 | – | – | – | –
10 | 1000 | – | O=C(CCCn1ccc(=O)[nH]c1=O)NC(c1ccccc1)c1ccccc1 | – | – | – | –
11 | – | – | O=c1ccn(CCCOC(c2ccccc2)(c2ccccc2)c2ccccc2)c(=O)[nH]1 | – | – | – | 5
12 | – | – | O=c1ccn(CCCCCCNC(c2ccccc2)(c2ccccc2)c2ccccc2)c(=O)[nH]1 | – | – | – | 36

Row | SMILES | Ki [2] [µM] | Ratio Ki [4] | Ki [1] [µM] | EC50 (L6) [µM] | EC50 (Plasmodium falciparum) [µM] | selectivity ratio [3]
13 | O=c1ccn(CCCCOC(c2ccccc2)c2ccccc2)c(=O)[nH]1 | 49 | – | 0.5 | 104 | 14 | 7
14 | O=c1ccn(CCCNC(c2ccccc2)c2ccccc2)c(=O)[nH]1 | 10 | – | 5.7 | 269 | 5.5 | 49
15 | O=c1ccn([C@H]2C[C@H](O)[C@@H](CNC(c3ccccc3)c3ccccc3)O2)c(=O)[nH]1 | > 100 | – | 0.2 | > 229 | 12 | > 20
16 | O=c1ccn(CCCCNC(c2ccccc2)c2ccccc2)c(=O)[nH]1 | 63 | – | 5.7 | 99 | 2.6 | 38
